For series [1], the system named is HepG2 cells. The series is described as follows: cellular uptake by CLSM in HepG2 cells. It counts as cell-based, human. The note with it: 10 μM, 6 h, 37 °C, 5% CO2; CLSM fluorescence imaging. The essentials:
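HepG2 cells seeded on glass-bottom dishes at 2.0 × 10^4 cells/well, grown ~24 h, then transduced with BacMam tubulin–GFP for 24 h at 37 °C, 5% CO2. Incubated with 10 μM test compound in medium, PBS-washed, and nuclei stained with 5 μg/mL Hoechst 33342 for 10 min. Confocal imaging: compound ex 550/em 574 nm, GFP ex 489/em 510 nm.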

Series [2] deals with HepG2 cells. The series is described as follows: cell viability assay. Format: cell-based, human. Conditions: 0–20 μM, 37 °C, 5% CO2, WST (Cell Counting Kit-8), absorbance at 450 nm. The essentials:
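HepG2 cells plated at 1.0 × 10^4 cells/well and grown 24 h at 37 °C, 5% CO2. Medium replaced with 0–20 μM test compound for 24 or 72 h. Then fresh medium plus Cell Counting Kit-8 (WST) reagent, 4 h incubation, and absorbance read at 450 nm. Viability (%) is relative to untreated control cells set as 100%.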
In general terms: Tetrazolium assays rely on reduction of a dye to a coloured formazan, in cell work by metabolically active cells.

Series [3] concerns MTs. The series is described as follows: depolymerization/polymerization of MTs in living HepG2 cells. The note with it: 10 μM colchicine coincubated with 10 μM TP–TMR, 6 h, 37 °C. It counts as cell-based, human. The essentials:
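HepG2 cells expressing BacMam-delivered tubulin–GFP were coincubated with 10 μM test compound and 10 μM colchicine for 6 h at 37 °C under 5% CO2. Nuclei stained with Hoechst 33342 after a PBS wash. Compound and tubulin–GFP signals imaged by confocal microscopy to assess colocalization of compound fluorescence with microtubule fibres.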

The test system of series [4] is MTs. The note with it: cited from earlier work.
For series [5] the following is noted: cited from earlier work.

As to “5(6)-carboxytetramethylrhodamine [TMR–COOH]”, the “cellular uptake into HepG2 cells” value with HepG2 cells [1] was “not observed”. On to `COc1cc2c(c(OC)c1OC)-c1ccc(OC)c(=O)cc1[C@@H](NC(C)=O)CC2` [colchicine], for which the “cytotoxicity against HepG2 cells, 24 h” value in the series with HepG2 cells [2] is “clear cytotoxicity in a concentration-dependent manner”. In addition, the “effect on polymerization of MTs in HepG2 cells” value in the series on MTs [3] is on record as “polymerization of MTs was inhibited”.

Consider `CC(=O)O[C@H]1C(=O)[C@@]2(C)[C@H]([C@H](OC(=O)c3ccccc3)[C@]3(O)C[C@H](OC(=O)[C@H](O)[C@@H](NC(=O)c4ccccc4)c4ccccc4)C(C)=C1C3(C)C)[C@]1(OC(C)=O)CO[C@@H]1C[C@@H]2O` [taxol], for which the “cytotoxicity against HepG2 cells, 24 h” value in the series with HepG2 cells [2] was “clear cytotoxicity in a concentration-dependent manner”. Turning to CGGGKKHVPGGGSVQIVYKPVDL [TP], the “effect of binding on polymerization/depolymerization of MTs in vitro” value in the series with MTs [4] is recorded as “does not inhibit”. Also, in series [5], the water solubility entry is “high water solubility at millimolar concentrations”.

The values are drawn from publication PMC6648849 (ACS Omega, 2019).
